T cruzi growth-1: inhibitors of T. cruzi proliferation; T. cruzi beta-gal in NIH3T3, GalScreen luminescence, 90 h; hit rate 5.9% among 77,000; inhibition, % at 8.34 µM;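 active = mean inhibition above about 93%, with at least 55% of replicates each passing it, limit read from the data, passing the limit was not always enough; inconclusive = only one of those two conditions holds; inactive = neither condition holds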
IDH1 mut inh: inhibitors of human IDH1 R132H; O75874; IDH1 R132H reductase, diaphorase/resazurin fluorescence, 60 min; inhibition, % at 10 µM; hit rate 0.18% among 70,000; AID 624101; in the data active = inhibition above about 34%; inconclusive = no clear call, values can overlap the other calls; inactive = below about 11%;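 also: 0% = DMSO and 100% = no enzyme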
Pf Dd2 growth: blocks growth of Plasmodium falciparum Dd2 parasites; activity change, % at 10 µM; P. falciparum Dd2 growth, SYBR Green, 72 h; stronger effect = lower value; hit rate 2.3% among 94,000; in the data active = activity change below about -80%; inconclusive = no clear call, values can overlap the other calls
GASC1 inh: KDM4C (human) demethylase inhibition | Q9H3R0 | GST-KDM4C 2-372, H3K9me3 peptide, LANCE TR-FRET | inhibition, % at 12.5 µM | hit rate 0.15% among 96,000;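 active = mean replicate inhibition above about 25%, with at least 55% of replicates also reaching it, limit read from the data, passing the limit was not always enough; inconclusive = only one of those two conditions met; inactive = neither condition met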
Target sequence (Q9H3R0 2-372 limits assumed): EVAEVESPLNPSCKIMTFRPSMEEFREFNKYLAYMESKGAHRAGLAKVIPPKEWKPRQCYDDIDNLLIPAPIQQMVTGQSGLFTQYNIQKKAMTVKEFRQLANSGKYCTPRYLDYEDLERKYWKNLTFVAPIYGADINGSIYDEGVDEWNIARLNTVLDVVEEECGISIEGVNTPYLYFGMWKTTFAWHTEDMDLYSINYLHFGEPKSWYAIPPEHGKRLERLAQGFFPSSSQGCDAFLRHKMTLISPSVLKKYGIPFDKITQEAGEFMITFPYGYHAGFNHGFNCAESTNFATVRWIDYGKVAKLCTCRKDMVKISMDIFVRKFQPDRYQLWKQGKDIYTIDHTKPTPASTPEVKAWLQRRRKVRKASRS
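Material: GST-tagged GASC-1 (JMJD2C) catalytic fragment, aa 2-372. Input: enzyme final amount 10 nM. Medium: HEPES buffer, pH 7.5, plus ascorbate. Reagent: H3K9me3 peptide substrate, Fe(II), 2-oxoglutarate. Doses: single dose. Times: reaction 30 min RT, detection step 1 h RT. Measured by: LANCE TR-FRET. Evaluation: Fall in 671/618 emission ratio as inhibition.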
T cruzi growth-2: Trypanosoma cruzi proliferation inhibition. inhibition, % at 8.35 µM. T. cruzi beta-gal in NIH3T3, GalScreen luminescence, 90 h. shares compounds with T cruzi growth-1. hit rate 72% among 5,600;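 active = mean replicate inhibition above about 95% and at least 55% of replicates individually reaching it, limit read from the data; inconclusive = only one of the two criteria is met; inactive = neither criterion is met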
T cruzi growth-3: blocks T. cruzi growth in NIH3T3 host cells. shares compounds with T cruzi growth-1. hit rate 21% among 5,600. inhibition, % at 2.09 µM. T. cruzi beta-gal in NIH3T3, GalScreen luminescence, 90 h;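 active = mean inhibition above about 95%, with at least 55% of replicates also reaching it, limit read from the data; inconclusive = meets just one of the two conditions; inactive = meets neither condition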;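 also: plate controls were neutral control median for no effect and positive control median for full effect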
NIH3T3 tox: cytotoxicity in mouse NIH/3T3 fibroblasts. hit rate 14% among 5,600. shares compounds with T cruzi growth-1. cytotoxicity (signal decrease), % at 8.35 µM. NIH/3T3 viability, CellTiter-Glo ATP luminescence, 90 h;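 active = mean signal decrease across replicates above about 35% based on untreated-well scatter, with enough replicates individually passing, limit read from the data; inconclusive = no rule stated though some were filed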;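 also: 0% = median of neutral control wells and 100% = median of positive control wells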
NIH3T3 tox 2: kills mouse NIH/3T3 fibroblasts | NIH/3T3 viability, CellTiter-Glo ATP luminescence, 90 h | AID 651744 | hit rate 56% among 5,600 | shares compounds with T cruzi growth-1 | inhibition, % at 24.9 µM;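 active = mean loss of cell viability signal at or above a set limit, and enough replicates individually reaching it; inconclusive = meets only the mean limit or only the replicate share; inactive = meets neither condition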;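 also: 0% = median of neutral control wells and 100% = median of positive control wells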
* marks the source's active call; other numbers are inactive results; u = inconclusive; x = not tested or not shown; + = active, no number; ! = not active in a repeat. The list is not random: actives were taken first. Their share in the collection is about 5.9%.

SMILES | T cruzi growth-1 | IDH1 mut inh | Pf Dd2 growth | GASC1 inh | T cruzi growth-2 | T cruzi growth-3 | NIH3T3 tox | NIH3T3 tox 2
O=C(Nc1ccc(F)cc1)N1C[C@@H]2[C@H](c3ccccc31)[C@@H](CO)N2Cc1ccccc1Cl | -32 | x | -11 | 0 | x | x | x | x
C[C@H]1CN([C@@H](C)CO)S(=O)(=O)c2ccc(-c3cccc(F)c3)cc2O[C@@H]1CN(C)S(=O)(=O)c1ccccc1 | 120* | 0 | -39 | -2 | 96* | 86 | 37* | 41*
C[C@H](CO)N1C[C@H](C)[C@@H](CN(C)Cc2ccc(Oc3ccccc3)cc2)Oc2ccc(N(C)C)cc2CC1=O | 116* | 0 | -23 | 1 | 114* | 82 | 15 | 106*
O=C(Nc1ccccc1)N1CCCCN2[C@H](CO)[C@@H](c3ccc(C#Cc4ccccc4)cc3)[C@H]2C1 | 60 | x | -60 | 21 | x | x | x | x
CN(C)c1nc(OCC(=O)Nc2ccc(Cl)cc2)nc(N(C)C)n1 | x | 1 | x | x | x | x | x | x
O=C(Cn1cnc2ccccc2c1=O)Nc1ccc2c(c1)oc1ccccc12 | x | 0 | x | x | x | x | x | x
Cc1ccc(S(=O)(=O)Nc2cccc3c2O[C@H](CN(C)Cc2ccc(C(=O)Nc4ccccc4N)cc2)[C@@H](C)CN([C@@H](C)CO)C3=O)cc1 | x | 0 | -74 | 0 | x | x | x | x
COc1ccc(S(=O)(=O)Nc2cccc3c2O[C@@H](CN(C)Cc2ccc(C(=O)O)cc2)[C@@H](C)CN([C@H](C)CO)C3=O)cc1 | 101* | -2 | 6 | 0 | -30 | 3 | 0 | 5
C[C@@H]1O[C@@H](O[C@@H]2[C@@H](O)[C@H](O[C@@H]3[C@@H](O)[C@H](C)O[C@@H](O[C@H]4[C@H](O[C@H]5CC[C@@]6(C)C(CC[C@]7(C)C6CC=C6[C@@H]8CC(C)(C)CC[C@]8(C(=O)O)CC[C@]67C)[C@]5(C)CO)OC[C@H](O)[C@@H]4O)[C@@H]3O)O[C@H](CO)[C@H]2O[C@@H]2O[C@H](CO)[C@@H](O[C@@H]3OC[C@@H](O)[C@H](O)[C@H]3O)[C@H](O)[C@H]2O)[C@H](O)[C@H](O)[C@H]1O (some centres not stated) | x | 0 | x | x | x | x | x | x
C[C@H](CO)N1C[C@H](C)[C@@H](CN(C)C(=O)Nc2ccc(F)cc2)Oc2cc(-c3ccncc3)ccc2S1(=O)=O | 93 | -1 | -32 | 0 | x | x | x | x
C[C@@H]1CN([C@@H](C)CO)C(=O)c2cc(NC(=O)Cc3ccccc3)ccc2O[C@@H](C)CCCCO[C@H]1CN(C)CC1CCCCC1 | 116* | x | -39 | -1 | 109* | 59 | 1 | 58*
COCC(=O)Nc1ccc2c(c1)OC[C@@H](C)N(Cc1cc(F)ccc1F)C[C@H](C)[C@@H](OC)CN(C)C2=O | 107* | 0 | -2 | 2 | 74 | 26 | 21 | 24
C[C@H](CO)N1C[C@H](C)[C@@H](CN(C)S(=O)(=O)c2ccc(Cl)cc2)OCCCC[C@H](C)Oc2ccc(NC(=O)Nc3ccc4c(c3)OCO4)cc2C1=O | 106* | x | -64 | 0 | 114* | 104* | 2 | -3
CCc1c(C)sc(NC(=O)C2CC(c3cc(Cl)c(OC)cc3OC)=NO2)c1C#N (configuration not stated) | x | 0 | x | x | x | x | x | x
CCc1ccccc1NC(=O)C(C)n1cc([N+](=O)[O-])cn1 (configuration not stated) | x | 0 | x | x | x | x | x | x
C[C@H](CO)N1C[C@H](C)[C@@H](CN(C)C(=O)CN(C)C)Oc2cc(C#Cc3ccccc3)ccc2S1(=O)=O | u | 0 | -83* | 0 | 105* | 62 | 2 | 104*
C[C@@H]1CN([C@H](C)CO)C(=O)c2cc(NC(=O)NC3CCCCC3)ccc2O[C@@H](C)CCCCO[C@@H]1CN(C)Cc1ccccc1 | 113* | 3 | -47 | 0 | 108* | 54 | -13 | 31*
CCCNC(=O)N(C)C[C@H]1Oc2cc(C#Cc3cccc(F)c3)ccc2S(=O)(=O)N([C@H](C)CO)C[C@H]1C | 125* | -1 | -32 | 0 | 106* | 80 | 31 | 66*
C/C=C/c1ccc([C@H]2[C@@H](CO)N(c3ncc(CC)s3)[C@H]2C#N)cc1 | 98* | x | 48 | -4 | 33 | 8 | -9 | 23
C[C@H](CO)N1C[C@H](C)[C@@H](CN(C)Cc2ccc(Cl)c(Cl)c2)Oc2c(NC(=O)Nc3ccc(C(F)(F)F)cc3)cccc2C1=O | u | 1 | -18 | -1 | 31 | -22 | 7 | 5
COc1cccc(S(=O)(=O)N(C)C[C@@H]2Oc3ncc(/C=C/c4ccccc4)cc3C(=O)N([C@H](C)CO)C[C@@H]2C)c1 | 106* | 0 | -58 | -1 | 105* | 73 | u | 77*
Cc1cc2nc(-c3ccc(NC(=O)COc4ccc([N+](=O)[O-])cc4)cc3)oc2cc1C | x | 0 | x | x | x | x | x | x
CN(C)CC#Cc1ccc([C@H]2[C@@H](CO)N3CCCCN(C(=O)Nc4ccc(F)cc4)C[C@H]23)cc1 | 53 | x | -47 | 2 | x | x | x | x
COc1cccc(-c2ccc3c(c2)O[C@@H](CN(C)C(=O)C2CCC2)[C@@H](C)CN([C@@H](C)CO)S3(=O)=O)c1 | 93 | x | -35 | -2 | x | x | x | x
CC(=O)N1CCCCN2[C@H](CO)[C@H](c3ccc(C#Cc4ccccc4F)cc3)[C@H]2C1 | 31 | x | -25 | -2 | x | x | x | x
SMILES | T cruzi growth-1 | IDH1 mut inh | Pf Dd2 growth | GASC1 inh | T cruzi growth-2 | T cruzi growth-3 | NIH3T3 tox | NIH3T3 tox 2
CCNS(=O)(=O)c1cc(-c2nnc(Nc3ccc(NC(C)=O)cc3)c3ccccc23)ccc1C | x | 0 | x | x | x | x | x | x
CC(C)(C)[S@@](=O)N1Cc2cc(C(=O)NC3CCC3)nc(-c3cccc(Br)c3)c2[C@H]1CCO | x | x | -77 | -3 | x | x | x | x
COc1cccc(S(=O)(=O)N(C)C[C@@H]2Oc3cc(C#CCC(C)C)ccc3S(=O)(=O)N([C@@H](C)CO)C[C@@H]2C)c1 | u | 0 | -72 | 0 | u | 112* | 5 | 9
O=C(Nc1ccccc1[N+](=O)[O-])c1cc(S(=O)(=O)Nc2ccccc2)ccc1Cl | x | 0 | x | x | x | x | x | x
CC(Oc1ccccc1)C(=O)Nc1cc([N+](=O)[O-])ccc1O (configuration not stated) | x | 0 | x | x | x | x | x | x
CN1c2ccc(Br)cc2[C@@H]2[C@@H](CCN2S(=O)(=O)c2cccc(F)c2)[C@@H]1CO | u | x | 14 | 0 | 92 | 53 | 48* | 41*
O=C(O)c1ccc(/C=N/NC(=O)c2ccc(C(=O)NO)cc2)cc1 | x | 0 | x | x | x | x | x | x
CCc1ccc(-n2c(C)nnc2SCC(=O)Nc2ccc(Cl)cc2Cl)cc1 | x | 0 | x | x | x | x | x | x
C[C@@H]1CCCCO[C@@H](CN(C)C(=O)Nc2ccc(C(F)(F)F)cc2)[C@H](C)CN([C@H](C)CO)C(=O)c2cc(NC(=O)Nc3cccc4ccccc34)ccc2O1 | 100* | 0 | -79 | -1 | 107* | 102* | -6 | 5
O=C([C@H]1N[C@H]2c3ccc(/C=C/c4ccccc4)c(=O)n3C[C@H]2[C@@H]1CO)N1CCCCC1 | + | x | x | 0 | 28 | -31 | -9 | -18
CC(C)C#Cc1ccc([C@@H]2[C@@H](CO)N3CCCCN(C(=O)NC(C)C)C[C@@H]23)cc1 | 77 | x | 13 | 0 | x | x | x | x
CN1c2ccc(-c3cccc(F)c3)cc2[C@H]2[C@H](CCN2C(=O)C2CC2)[C@@H]1CO | 117* | x | -8 | 10 | 102* | 64 | -3 | u
C[C@@H]1CN([C@@H](C)CO)C(=O)c2ccccc2-c2ccccc2CO[C@@H]1CN(C)C(=O)Nc1ccccc1 | 38 | x | 10 | 0 | x | x | x | x
C[C@@H]1CCCCO[C@@H](CN(C)Cc2ccc3c(c2)OCO3)[C@@H](C)CN([C@H](C)CO)C(=O)c2cc(NC(=O)Nc3ccc(C(F)(F)F)cc3)ccc2O1 | 127* | x | -4 | -1 | 90 | 110* | 1 | 17
